HIV Env fusion: blocks HIV Env-driven cell-cell fusion | inhibition, % at 12.3 µM | AID 651610 | HeLa-JRFL Env/CEM21 cell fusion, luciferase | 360,000 tested, 1.1% active;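 active = mean replicate inhibition score of at least 50 and every replicate individually at or above 50; inconclusive = only one of the two criteria met; inactive = mean below 50 and not all replicates reaching 50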
Cneo AK release: Cryptococcus neoformans lysis via adenylate kinase release; C. neoformans lysis, adenylate kinase release luminescence, 4 h; normalised: neutral wells 0, clomiphene wells 100; lysis activity, % at 15 µM; 360,000 tested, 0.2% active; AID 651654;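 active = mean lysis activity across replicates of at least 80%, whatever share of replicates individually reach that level; inactive = mean lysis activity below 80%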
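Test system: log-phase Cryptococcus neoformans yeast cells. Input: 5 × 10^6 yeast cells/mL. Medium: fresh YPD growth medium. Doses: single dose. Incubation: static 4 h at 37 °C with compound, 1 h detection. Measured by: luminescent adenylate kinase detection reagent. Read-out: signal increase indicating cell lysis. Benchmarks: Clomiphene.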
ERAP1 inh: inhibitors of human ERAP1 aminopeptidase | 340,000 tested, 0.15% active | Q9NZ08 | recombinant ERAP1, Leu-AMC fluorescence, 60 min | inhibition, % at 10.7 µM;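 active = mean replicate inhibition of at least 30%, or all replicates individually reaching that 30% level; inactive = mean below 30% and not every replicate reaching it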
esBAF inh: SWI/SNF esBAF complex inhibition. mouse ES cells, Bmi1-luciferase knock-in reporter, 24 h; 100% = twice the neutral-well signal. reporter increase, % at 12.5 µM. 350,000 tested, 2% active; in the data active = activation above about 40%; inconclusive = no clear call, values can overlap the other calls;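 note: a rise in the Bmi1 reporter signal indicates esBAF inhibition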
MITF TRPM1 HTS: MITF TRPM1 promoter activation in melanoma cells | SK-MEL-5 TRPM1-promoter luciferase, 24 h; % of positive control, neutral wells = 0 | activation, % at 12.5 µM | 300,000 tested, 0.75% active | AID 588334;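 active = mean activation of at least 80% with every replicate also reaching 80%; inconclusive = mean reaches 80% but some replicate falls short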
Wnt act: Wnt/beta-catenin pathway activation | Wnt/beta-catenin reporter cell assay, activator, plate reader | 300,000 tested, 1.2% active | activation, % at 9.35 µM | AID 743398; in the data active = activation above about 30%, passing the limit was not always enough; inconclusive = no clear call, values can overlap the other calls
Numbers stand for hits; [ ] = remark or other dose. Only some compounds are listed: those with a hit (about 3.5% of all), similar ones and a draw of the others.

`COc1cc2ccccc2cc1C(=O)Nc1cccnc1` gave HIV Env fusion inactive, Cneo AK release inactive, esBAF inh 47.6, MITF TRPM1 HTS inactive and Wnt act inactive.
Cc1c(Cl)cccc1Nc1nc(N)nc(CSc2ncccn2)n1 was read as HIV Env fusion inactive, Cneo AK release inactive, esBAF inh 52.5, MITF TRPM1 HTS inactive and Wnt act inactive.
For O=C(c1ccc2ncsc2c1)N1CCN(c2nc3ccccc3s2)CC1 the results were HIV Env fusion 76, Cneo AK release inactive, ERAP1 inh inactive, esBAF inh inactive, MITF TRPM1 HTS inactive and Wnt act inactive.
`C[C@@H]1CN([C@@H](C)CO)C(=O)Cc2cc(NC(=O)Cc3cn(C)c4ccccc34)ccc2O[C@@H]1CN(C)C(=O)Nc1ccc2c(c1)OCO2` gave HIV Env fusion inactive, Cneo AK release inactive, ERAP1 inh inactive and esBAF inh inactive.
For CN(C)c1ccc(NC(=S)N2CCN(c3ncc(C(F)(F)F)cc3Cl)CC2)cc1 the results were HIV Env fusion inactive, ERAP1 inh inactive, MITF TRPM1 HTS inactive and Wnt act 52.
COCC#Cc1cnc2c(c1)C(=O)N([C@H](C)CO)C[C@H](C)[C@H](CN(C)S(=O)(=O)c1ccccc1)O2 was read as HIV Env fusion inactive, Cneo AK release inactive, ERAP1 inh inactive and esBAF inh inactive.
`Cc1cc(C)c2c(N)c(C(=O)c3ccccc3)sc2n1` gave HIV Env fusion inactive, Cneo AK release inactive, ERAP1 inh inactive and Wnt act inactive.
Screening O=C(C[C@@H]1CC[C@H](NC(=O)c2cccnc2)[C@@H](CO)O1)NCCN1CCCCC1 returned HIV Env fusion inactive, Cneo AK release inactive, ERAP1 inh inactive and esBAF inh inactive.
Screening CCOc1cccc(N(C(=O)Cc2cccs2)C(C(=O)NC2CCCCC2)c2cccn2C)c1 (centres undefined) returned HIV Env fusion 89, Cneo AK release inactive, esBAF inh inactive, MITF TRPM1 HTS inactive and Wnt act inactive.
Screening COCCCn1c(SCc2ccc(OC)cc2)nc2cc(OC)c(OC)cc2c1=N returned HIV Env fusion 56.7, Cneo AK release inactive, esBAF inh inactive and MITF TRPM1 HTS inactive.
`COc1ccc2c(c1)CCc1c(C(=O)N(C)c3ccccc3)noc1-2` gave HIV Env fusion inactive, Cneo AK release inactive, ERAP1 inh inactive, esBAF inh 56, MITF TRPM1 HTS inactive and Wnt act inconclusive.
`O=C(O)c1cccc(N/N=C/C2=C(Cl)c3cc(Cl)ccc3SC2)c1` gave HIV Env fusion inactive, ERAP1 inh inactive, MITF TRPM1 HTS inactive and Wnt act 40.
`Cc1cc(C)c2c(N)c(C(=O)Nc3ccc(F)cc3)sc2n1` gave HIV Env fusion inactive, Cneo AK release inactive, ERAP1 inh inactive, esBAF inh inactive, MITF TRPM1 HTS inactive and Wnt act 51.0.
O=C(CCc1c[nH]c2ccccc12)N1CCCC1 was read as HIV Env fusion inactive, Cneo AK release inactive, ERAP1 inh inactive, esBAF inh inactive, MITF TRPM1 HTS inactive and Wnt act inactive.
`COc1ccc2ccccc2c1/C=N/Nc1cccc(C(=O)O)c1` gave HIV Env fusion inactive, Cneo AK release inactive, ERAP1 inh inactive, esBAF inh 66, MITF TRPM1 HTS 93 and Wnt act inactive.
Screening COc1ccccc1NC(=O)N[C@@H]1C=C[C@H](CC(=O)N[C@H](C)c2ccccc2)O[C@H]1CO returned HIV Env fusion 95[16.7 µM], Cneo AK release inactive, ERAP1 inh inactive and esBAF inh inactive.
`CC1(C)CC(=O)c2sc(N3CCCCC3)nc2C1` gave esBAF inh 50.8 and MITF TRPM1 HTS inactive.
Screening CCCCc1c(-c2ccccc2OC)ncn1Cc1ccc(OC)cc1 returned HIV Env fusion 61, ERAP1 inh inactive and Wnt act inactive.
`Cc1c(C(=O)NC2CCCCC2)oc2ccc(F)cc12` gave HIV Env fusion inactive, Cneo AK release inactive, ERAP1 inh inactive, esBAF inh 43, MITF TRPM1 HTS inactive and Wnt act inactive.
`O=C(O)c1ccc2oc(SCC(=O)N3CCCCC3)nc2c1` gave HIV Env fusion inactive and esBAF inh 59.
Screening CSCc1cc(N2CCOCC2)nc(SCc2ccc(Cl)c(Cl)c2)n1 returned HIV Env fusion 62.8, Cneo AK release inactive, ERAP1 inh inactive, esBAF inh inactive and MITF TRPM1 HTS inactive.
For CC(C)CC1C(C#N)=C(N)Oc2n[nH]c(-c3ccccc3)c21 (centres undefined) the results were HIV Env fusion inactive, Cneo AK release inactive, esBAF inh inactive, MITF TRPM1 HTS inactive and Wnt act 32.2.
Screening O=C1C(=Cc2ccco2)CCC1=Cc1ccco1 returned Cneo AK release inactive, ERAP1 inh inactive, esBAF inh inactive, MITF TRPM1 HTS inactive and Wnt act inactive.
Screening CC1=NN(C(=O)c2ccccc2)C(O)(c2ccc(Br)cc2)C1 (centres undefined) returned HIV Env fusion 80 and Wnt act inactive.
For CCC(C)N1CC(O)=C(c2nc3ccccc3[nH]2)C1=N (centres undefined) the results were Cneo AK release inactive, ERAP1 inh inactive, esBAF inh inconclusive, MITF TRPM1 HTS inactive and Wnt act inactive.
Screening COc1cc(O)c2c(c1)OC(c1ccc(O)cc1)CC2=O (centres undefined) returned Cneo AK release inactive, ERAP1 inh inactive, esBAF inh inactive, MITF TRPM1 HTS inactive and Wnt act inactive.
Screening COc1ccc(C(=O)OCCc2ccc(O)cc2)cc1 returned Cneo AK release inactive, ERAP1 inh inactive, esBAF inh 50, MITF TRPM1 HTS 130 and Wnt act inactive.
C[C@@H](NC(=O)C[C@@H]1CC[C@H]2[C@@H](COC[C@@H](O)CN2C(=O)Nc2ccccc2)O1)c1ccccc1 was read as Cneo AK release inactive, ERAP1 inh inactive and esBAF inh inactive.
COCCNC(=O)C[C@H]1C[C@@H]2c3cc(NC(=O)COC)ccc3O[C@@H]2[C@H](CO)O1 was read as HIV Env fusion inactive, Cneo AK release inactive, ERAP1 inh inactive and esBAF inh inactive.
C[C@@H]1CCCCO[C@@H](CN(C)C(=O)NC2CCCCC2)[C@H](C)CN([C@@H](C)CO)C(=O)c2cc(NS(=O)(=O)c3cn(C)cn3)ccc2O1 was read as HIV Env fusion inactive, Cneo AK release 101, ERAP1 inh inactive and esBAF inh inactive.
